# HKDC1 inhibitor: HKDC1 hexokinase inhibitors, primary screen, biochemical, fluorescence, uHTS; inhibition, % at 20 µM; Q2TB90; recombinant HKDC1, G6PDH/diaphorase resazurin coupled fluorescence; AID 493160, 2011; 0.16% of 340,000 active;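 active means inhibition above about 35% when tested at 20 µM, limit read from the data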;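 further: plate controls were DMSO wells with enzyme for no effect and DMSO wells lacking enzyme for full effect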
# Target sequence (Q2TB90 whole entry, looked up): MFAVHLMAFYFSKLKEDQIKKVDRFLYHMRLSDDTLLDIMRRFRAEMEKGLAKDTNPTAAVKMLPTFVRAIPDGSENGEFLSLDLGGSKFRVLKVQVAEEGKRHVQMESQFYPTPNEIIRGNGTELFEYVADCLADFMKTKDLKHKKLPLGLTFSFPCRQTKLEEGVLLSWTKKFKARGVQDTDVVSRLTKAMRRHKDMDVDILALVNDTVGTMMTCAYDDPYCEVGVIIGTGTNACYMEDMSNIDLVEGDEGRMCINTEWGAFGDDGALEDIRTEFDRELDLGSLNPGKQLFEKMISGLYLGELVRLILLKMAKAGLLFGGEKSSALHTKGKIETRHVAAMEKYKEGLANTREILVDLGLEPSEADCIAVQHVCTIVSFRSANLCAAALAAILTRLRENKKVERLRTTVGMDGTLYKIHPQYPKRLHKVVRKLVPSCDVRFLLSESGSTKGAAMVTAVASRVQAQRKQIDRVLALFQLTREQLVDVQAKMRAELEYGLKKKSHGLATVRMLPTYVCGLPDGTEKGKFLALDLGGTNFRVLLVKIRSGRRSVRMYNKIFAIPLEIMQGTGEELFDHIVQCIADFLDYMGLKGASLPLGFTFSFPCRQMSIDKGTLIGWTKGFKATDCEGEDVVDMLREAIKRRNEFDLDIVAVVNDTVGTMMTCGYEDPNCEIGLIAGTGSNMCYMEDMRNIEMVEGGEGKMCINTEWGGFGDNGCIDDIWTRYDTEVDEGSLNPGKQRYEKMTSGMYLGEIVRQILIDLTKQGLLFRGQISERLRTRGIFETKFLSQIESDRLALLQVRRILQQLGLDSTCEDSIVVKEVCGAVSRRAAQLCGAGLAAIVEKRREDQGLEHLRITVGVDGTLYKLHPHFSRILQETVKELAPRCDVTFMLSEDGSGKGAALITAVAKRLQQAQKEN
#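 Test system: recombinant HKDC1 (HK5) hexokinase enzyme, produced in-house; Amount: enzyme 5 µg/mL final; Buffer or medium: Tris pH 8.0 buffer with MgCl2, Tween-20, BSA, BME; Reagent: glucose and ATP substrates; Doses: 20 µM test compound, 1% DMSO; Incubation: 90 min reaction incubation at room temperature, dark; Detection: resorufin fluorescence at 613 nm.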
# IMP-1 inh-1: IMP-1 metallo-beta-lactamase inhibitors, primary screen, biochemical, epi-absorbance readout, Pseudomonas aeruginosa enzyme | inhibition, % at 5.6 µM | purified IMP-1, nitrocefin hydrolysis, epi-absorbance fluorescence | AID 1556, 2009 | metallo-beta-lactamase IMP-1 (Pseudomonas aeruginosa) | 0.45% of 290,000 active;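 active means inhibition above the mean plus 3 SD of all compounds in the same screening run, cut at about 4.5% in these data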;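 further: 0% = IMP-1 with DMSO and 100% = DMSO wells lacking enzyme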
#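 System: Purified IMP-1 | Read-out basis: Percent enzyme inhibition | Controls: IMP-1 with DMSO as 0%, enzyme-free DMSO as 100% | Replicates: One well per compound | Doses: 5.6 µM nominal single concentration | Detection: Epi-absorbance fluorescence, 480 nm excitation, 530 nm emission | Incubation: 25 °C, 15 min preincubation, 25 min reaction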
# ATG4B inh: ATG4B protease inhibitors, primary screen, biochemical, fluorescence, uHTS | Cysteine protease ATG4B (Homo sapiens), Q9Y4P1 | ATG4B cleavage of LC3-PLA2, NBD-HPC fluorescence, 1 h | inhibition, % at 8.33 µM | 0.51% of 340,000 active | AID 504462, 2011; in the data active means inhibition above about 40%
# VIM-2 inhibitor: VIM-2 metallo-beta-lactamase inhibitors, primary screen, biochemical, epi-absorbance readout, Pseudomonas aeruginosa enzyme | inhibition, % at 5.6 µM | purified VIM-2, nitrocefin hydrolysis, epi-absorbance fluorescence | 0.89% of 290,000 active;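 active means inhibition above the mean of all tested compounds plus 3 SD, cutoff set per screening run, cut at about 7.5% in these data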;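 further: red hydrolysis product quenches plate fluorescence so inhibitors raise well fluorescence; 0% = enzyme with DMSO and 100% = DMSO without enzyme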
# beta cell repl: inducers of MIN6 beta-cell proliferation, primary screen, ATP luminescence, uHTS | 0.29% of 330,000 active | MIN6 cells proliferation, ATPlite luminescence, 48 h; cells starved in 0.2% serum; 100% = growth in 10% serum | proliferation, % at 10 µM;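 active means compounds whose signal lies at least 3.5 SD above the mean of all wells on their plate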;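 further: 0% = DMSO-treated cells in low-serum medium and 100% = 10% serum control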
# PvdQ inh: P. aeruginosa PvdQ acylase inhibitors, primary screen, biochemical, fluorescence, plate reader and imaging, single point | PvdQ acylase [Pseudomonas aeruginosa LESB58] | purified PvdQ acylase | inhibition, % at 10 µM | 0.063% of 340,000 active | AID 488965, 2010; in the data active means inhibition above about 30%, passing the limit was not always enough;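 further: 0% = vehicle neutral wells and 100% = reference inhibitor wells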
# IMP-1 inh-2: IMP-1 metallo-beta-lactamase inhibitors, confirmation, selectivity assay for selective VIM-2 inhibitor project, biochemical, epi-absorbance readout, triplicate; AID 1856, 2009; 1,300 tested, under 10 active; shares compounds with VIM-2 inhibitor; purified IMP-1, nitrocefin hydrolysis, epi-absorbance fluorescence; inhibition, % at 5.6 µM; call rule not given here;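 further: 0% = enzyme with vehicle and 100% = vehicle without enzyme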
# VIM-2 FRET inh: VIM-2 inhibitors in FRET format, confirmation, artefact control for selective VIM-2 inhibitor project, biochemical, epi-absorbance artifact exclusion | purified VIM-2, CCF2 FRET substrate hydrolysis | shares compounds with VIM-2 inhibitor | AID 1857, 2009 | inhibition, % at 5.6 µM | 23% of 1,300 active;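 active means inhibition above the mean of all tested compounds plus 3 SD, cut at about 19% in these data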;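 further: 0% = VIM-2 plus DMSO and 100% = no enzyme wells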
# TEM-1 inh: TEM-1 serine beta-lactamase inhibitors, counter-screen for VIM-2 inhibitor project, biochemical, epi-absorbance, HTS; inhibition, % at 5.6 µM; Purified TEM-1, nitrocefin hydrolysis, epi-absorbance fluorescence; AID 1866, 2009; 3% of 1,300 active; shares compounds with VIM-2 inhibitor;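 active means inhibition above that campaign's mean inhibition plus 3 SD, cut at about 0.46% in these data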;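 further: 0% = TEM-1 with DMSO and 100% = TEM-1 with 100 µM potassium clavulanate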
# VIM-2 confirm 2: VIM-2 metallo-beta-lactamase inhibitors, confirmation, biochemical, epi-absorbance, hits shared with IMP-1 screen. 96% of 1,300 active. AID 2187, 2009. shares compounds with VIM-2 inhibitor. inhibition, % at 5.6 µM. purified VIM-2, nitrocefin hydrolysis;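 active means inhibition of the VIM-2 beta-lactamase enzyme above about 11% from the earlier first-round screen, limit read from the data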;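 further: 0% = VIM-2 with DMSO and 100% = buffer wells without enzyme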
# * = called active by the depositor; x = not tested or not shown. A selection: hits, their analogues and other compounds. The true share with any hit is near 2%.
SMILES,HKDC1 inhibitor,IMP-1 inh-1,ATG4B inh,VIM-2 inhibitor,beta cell repl,PvdQ inh,IMP-1 inh-2,VIM-2 FRET inh,TEM-1 inh,VIM-2 confirm 2
CCOC(=O)C(=CNc1ccc(NC2=NCC(C)S2)cc1)C(=O)OCC (stereo not drawn),-3,-2,-17,28*,x,-3,-2,-7,-6,44*
COc1ccc(-c2cc3c(=O)n(CC(=O)N4CCN(C)CC4)ncn3n2)cc1,-2,-5,-5,17*,-5,2,-3,-2,-5,31*
COc1ccc2c(Cl)c(C(=O)N/N=C/c3ccncc3)sc2c1,-5,-4,2,1,5,-6,x,x,x,x
Cc1cccc(Nc2nc(NCCCN3CCOCC3)nc(N)c2[N+](=O)[O-])c1,-8,-2,-6,14*,0,-5,-4,0,-10,37*
Cc1cc(C)n(-c2nc(SCC(=O)O)c3c4c(sc3n2)COC(C)(C)C4)n1,6,-4,8,15*,-2,-6,-5,39*,-7,23*
O=C(c1ccccc1)c1c[nH]c(C(=O)NNc2ccccc2)c1,-4,0,3,0,-4,2,x,x,x,x
COc1ccc(CN(Cc2ccc(C(=O)O)cc2)C(=S)Nc2ccccc2F)cc1OC,-7,-1,1,-2,-5,-3,x,x,x,x
Cn1cc(-c2ccccc2C(=O)O)c(=O)c2cc(Cl)ccc21,-6,0,3,13*,-1,-14,-2,27*,0,18*
Cc1nn2c3ccccc3nc2c2ccccc12,3,-1,-15,13*,-1,-16,-3,-10,-3,27*
CCc1ccc(N2C(=O)CN(Cc3ccccc3)C2=S)cc1,4,-4,12,-1,-7,3,x,x,x,x
Cc1coc2c(C)c3oc(=O)c(CCC(=O)NCCCn4ccnc4)c(C)c3cc12,0,4,-30,31*,1,0,-2,-6,-12,36*
COc1cccc(-c2nnc3sc(-c4ccccn4)nn23)c1,6,-3,-7,15*,4,8,-4,-2,-7,23*
CC(Oc1ccccc1)C(=O)N1CCN=C1SCc1ccc(F)cc1 (stereo not drawn),-2,-1,-11,0,-2,-6,x,x,x,x
CCOC(=O)/C=C1/SCC(=O)N1CCOc1cccc(Br)c1,-1,x,-2,x,x,-11,x,x,x,x
Cc1cc(OCC(=O)NCCCN2CCOCC2)c2c(C)c(C)c(=O)oc2c1,-2,-6,2,26*,-3,0,-4,3,-6,36*
CCN1CCN(CCNC(=O)c2cc(Cl)c(NC(=O)C3=C(C)OCCS3)cc2OC)CC1,-5,-3,-10,24*,-2,-9,-2,4,-10,33*
CCc1nc2ccccc2n1CCc1ccccc1,-3,-1,-3,2,0,6,x,x,x,x
